Publication PMC6863157 (Investigational new drugs, 2016)

Columns and labels:
[1] = test system: RAS- or RAF-mutant FDG-PET-avid tumors; test: FDG-PET pharmacodynamic; assay type: in vivo, human; settings: Cycle 1 Day 10–14 (on drug); 60-mg (21/7) MTD; 8 of 17
[2] = test system: phosphorylation of ERK1/2 in cell lines harboring KRAS or BRAF mutations; settings: cited from earlier work
[3] = test system: patients with advanced solid tumors; settings: in vivo
advanced solid tumors = test: Tumor response by RECIST; assay type: in vivo, human; settings: for partial responses (PRs): melanoma patients
Method in brief: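 Oral test compound was given once daily at 60 mg (21/7) or 100 mg (14/14) in 28-day cycles. Patients with measurable lesions had CT at screening and about every 8 weeks, assessed by RECIST. CR/PR was confirmed 4 weeks after first documentation. Archival tissue was typed for BRAF V600, NRAS Q61 and KRAS G12/13 mutations. Responses were summarized as frequency counts and percentages.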

Plasma pharmacokinetics = assay type: in vivo, human; settings: for half-life: human, plasma; for CL/F apparent plasma clearance: steady state, geometric mean (%CV)
Method in brief: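 Advanced solid tumor patients took oral test compound capsules once daily on 21-day on/7-day off or 14-day on/14-day off schedules in 28-day cycles. Serial plasma was sampled after the first dose (Day 1) and last dose (Day 21 or 14) of Cycle 1, plus pre-dose on Day 1 of later cycles. Analysis was by validated LC-MS/MS with noncompartmental analysis. Racc = Day 21 AUC0–24/Day 1 AUC0–24.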

[4] = test system: patients with advanced solid tumors; test: Phase Ia dose escalation/expansion: safety, DLT, MTD, adverse events; settings: oral once daily

Q: What does the source list for `O=C(c1ccc(F)c(F)c1Nc1ccc(I)cc1F)N1CC(O)([C@@H]2CCCCN2)C1` [cobimetinib]?
A: FDG-PET metabolic response rate [1]: 47%; effect on ERK1/2 phosphorylation [2]: inhibits the phosphorylation of ERK1/2; incidence of edema ([3]; human): 34%; incidence of treatment-related rash ([3]; human): 54%; median onset of rash ([3]; human): 12 days; median rash duration ([3]; human): 20 days; patients with Grade ≥ 2 central serous retinopathy (CSR) ([3]; human): 5%; patients with at least one SAE, regardless of causality ([3]; human): 42%; patients with at least one treatment-related AE ([3]; human): 90%; patients with dose reductions due to treatment-related rash ([3]; human): 4%; patients with gastrointestinal disorder SAEs, regardless of causality ([3]; human): 14%; patients with treatment-related AEs that led to dose reductions or interruption ([3]; human): 25%; treatment-related AEs that were Grade 1–2 ([3]; human): 72%; treatment-related rash that was Grade 1 or 2 ([3]; human): 94%; patients who experienced DLTs [3]: four; retinal vein occlusion [3]: no reports; reversibility of visual adverse events [3]: reversible and resolved within one week; symptomatic decreases in LVEF [3]: No events; RECIST responses (advanced solid tumors; 28 patients with KRAS-mutant colorectal cancer): no responses; patients with prolonged stable disease (SD) of five months or greater (advanced solid tumors; all tumor types): five; partial responses (PRs) (advanced solid tumors; 60 mg on the 21/7 dosing schedule): three; partial responses (PRs) (advanced solid tumors; 100 mg 14/14 dosing schedule): three; duration of stable disease (advanced solid tumors; patient with adenoid cystic carcinoma): 7 months; duration of stable disease (advanced solid tumors; patient with carcinoid): ≥ 47 months; duration of stable disease (advanced solid tumors; patient with esophageal tumor): 6 months; duration of stable disease (advanced solid tumors; patient with non-small cell lung cancer): 13 months; median time on cobimetinib of responders (advanced solid tumors; seven responders, range 42–721+ days): 280 days; exposure vs dose (Plasma pharmacokinetics; from 0.05 mg/kg (approximately 3.5 mg for a 70-kg adult) to 100 mg): dose-proportional; half-life (Plasma pharmacokinetics; oral, 100 mg, t1/2 elimination half-life, 100 mg (14/14), geometric mean (range), n 13): 54 h; half-life (Plasma pharmacokinetics; oral, mean terminal half-life, across all doses): 49 h; half-life (Plasma pharmacokinetics; oral, terminal half-life, range, across all doses): 23 to 80 h; median tmax (Plasma pharmacokinetics; oral, all cohorts): one to three; CL/F apparent plasma clearance (Plasma pharmacokinetics; 60 mg (21/7), n 37): 13.8 (61) L/h; CL/F apparent plasma clearance (Plasma pharmacokinetics; 100 mg (14/14), n 18): 14.8 (92) L/h; maximum tolerated dose (MTD) ([4]; 14/14 dosing schedule): 100 mg; maximum tolerated dose (MTD) ([4]; 21/7 dosing schedule): 60 mg
